This is an account of results in ChEMBL document CHEMBL1132154, “Novel partial agonists for the histamine H(3) receptor with high in vitro and in vivo activity” (J Med Chem, 1999).

The target of experiment [1] is Histamine H3 receptor (Cavia porcellus) (UniProt Q9JI35). In words: Antagonist activity against histamine H3 receptor in guinea pig ileum. In kind it is functional, tissue-based. The gist of the method:
(§1)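 Isolated guinea pig ileum segments, electrically evoked twitches; H3 antagonism from concentration-dependent inhibition of twitches by (R)-α-methylhistamine in presence of antagonist; agonist activity from concentration–response curves of the test compound in place of (R)-α-methylhistamine; each experiment at least in triplicate.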

For experiment [2], the target named is Histamine H1 receptor (Cavia porcellus) (UniProt P31389). Put plainly: Antagonist activity against histamine H1 receptor in guinea pig ileum. The experiment is classed as functional, tissue-based. The gist of the method: (§2)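 Isolated guinea pig tissues: H1 activity on ileum, H2 activity on spontaneously beating right atrium, by standard functional methods; each test at least in triplicate; exact type of interaction not determined in every case.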
Histamine H1 receptor (Cavia porcellus), sequence (P31389 whole entry): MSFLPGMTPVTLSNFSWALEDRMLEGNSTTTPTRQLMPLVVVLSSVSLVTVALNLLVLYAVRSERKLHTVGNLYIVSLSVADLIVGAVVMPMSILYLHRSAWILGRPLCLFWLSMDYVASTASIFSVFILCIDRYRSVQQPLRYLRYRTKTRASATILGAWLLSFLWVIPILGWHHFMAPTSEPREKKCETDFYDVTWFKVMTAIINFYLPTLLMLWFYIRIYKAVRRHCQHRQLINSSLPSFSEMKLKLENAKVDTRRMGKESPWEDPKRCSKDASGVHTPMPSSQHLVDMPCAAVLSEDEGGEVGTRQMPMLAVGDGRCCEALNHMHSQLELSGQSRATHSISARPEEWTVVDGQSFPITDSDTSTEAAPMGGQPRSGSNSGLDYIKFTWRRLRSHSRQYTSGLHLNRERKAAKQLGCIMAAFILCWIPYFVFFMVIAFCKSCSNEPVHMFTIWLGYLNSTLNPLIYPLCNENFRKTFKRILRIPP

In experiment [3] the target is Histamine H2 receptor (Cavia porcellus) (UniProt P47747). Put plainly: Antagonist activity against histamine H2 receptor in guinea pig atrium. In kind it is functional, tissue-based. Conditions: Cardiac atrium. The gist of the method: as §2
Histamine H2 receptor (Cavia porcellus), sequence (P47747 whole entry): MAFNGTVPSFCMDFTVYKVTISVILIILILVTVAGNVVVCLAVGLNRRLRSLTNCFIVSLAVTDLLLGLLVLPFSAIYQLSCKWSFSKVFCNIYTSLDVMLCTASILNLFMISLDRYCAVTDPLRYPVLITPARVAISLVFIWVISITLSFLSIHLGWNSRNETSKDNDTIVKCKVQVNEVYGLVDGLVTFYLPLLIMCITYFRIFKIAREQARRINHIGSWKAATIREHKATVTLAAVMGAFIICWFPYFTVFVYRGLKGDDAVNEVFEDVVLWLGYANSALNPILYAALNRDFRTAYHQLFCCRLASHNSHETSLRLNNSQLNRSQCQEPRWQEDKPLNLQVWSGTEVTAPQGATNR
Experiment [4] concerns the target Histamine H3 receptor (Mus musculus) (UniProt P58406). Put plainly: In vivo intrinsic activity against histamine H3 receptor in mice after peroral administration. The experiment is classed as organism-based. A digest of the protocol:
(§3)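 Swiss mice dosed orally with compounds as a methylcellulose suspension; brain histamine turnover assessed from increased (antagonist) or decreased (agonist) cerebral cortex N-methylhistamine level; intrinsic activity from modulation of this metabolite level; at least in triplicate.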

Experiment [5] has the same target. In words: In vivo agonistic activity against histamine H3 receptor in mice after peroral administration. The experiment is classed as functional, organism-based. A digest of the protocol: as §3
Experiment [6] addresses Histamine H3 receptor (Cavia porcellus) (UniProt Q9JI35). In words: Binding affinity for guinea pig ileum histamine H3 receptor. In kind it is tissue-based. The gist of the method:
as §1

The target in experiment [7] is T1, Histamine H3 receptor (Rattus norvegicus, UniProt Q9QYN8). In words: Antagonist activity against histamine H3 receptor on synaptosomes of rat cerebral cortex. In kind it is functional, subcellular, Brain. The gist of the method:
(§4)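 Rat cerebral cortex synaptosomes; K+-evoked depolarization-induced [3H]histamine release measured for H3 agonist and antagonist activity; intrinsic activity derived from this preparation; at least triplicate.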

Experiment [8] concerns the target T1, Histamine H3 receptor. In words: (§5) In vitro binding affinity against histamine H3 receptor from synaptosomes of rat cerebral cortex. In kind it is subcellular, Brain.
Experiment [9] concerns the target T1, Histamine H3 receptor. The description is as §5. The experiment is classed as subcellular, Brain. The gist of the method: as §4
The source holds these as a separate data set.

Experiment [10] concerns the target T1, Histamine H3 receptor. Put plainly: In vitro intrinsic activity against histamine H3 receptor from synaptosomes of rat cerebral cortex. The experiment is classed as subcellular, Brain. A digest of the protocol: as §4

Histamine H3 receptor (Cavia porcellus), sequence (Q9JI35 whole entry): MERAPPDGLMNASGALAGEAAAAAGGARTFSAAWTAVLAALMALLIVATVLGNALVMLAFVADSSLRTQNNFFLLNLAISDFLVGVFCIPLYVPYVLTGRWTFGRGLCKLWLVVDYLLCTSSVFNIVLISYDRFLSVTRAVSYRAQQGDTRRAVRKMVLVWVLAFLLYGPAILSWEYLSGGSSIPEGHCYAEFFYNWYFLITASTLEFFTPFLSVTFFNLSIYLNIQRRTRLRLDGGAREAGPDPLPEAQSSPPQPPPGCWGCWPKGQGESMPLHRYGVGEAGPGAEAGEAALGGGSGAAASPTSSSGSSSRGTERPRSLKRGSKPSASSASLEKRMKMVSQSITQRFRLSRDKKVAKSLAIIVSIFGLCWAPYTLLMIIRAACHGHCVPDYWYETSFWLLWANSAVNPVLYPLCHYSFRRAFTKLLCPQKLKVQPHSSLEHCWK
T1 sequence (Q9QYN8 whole entry): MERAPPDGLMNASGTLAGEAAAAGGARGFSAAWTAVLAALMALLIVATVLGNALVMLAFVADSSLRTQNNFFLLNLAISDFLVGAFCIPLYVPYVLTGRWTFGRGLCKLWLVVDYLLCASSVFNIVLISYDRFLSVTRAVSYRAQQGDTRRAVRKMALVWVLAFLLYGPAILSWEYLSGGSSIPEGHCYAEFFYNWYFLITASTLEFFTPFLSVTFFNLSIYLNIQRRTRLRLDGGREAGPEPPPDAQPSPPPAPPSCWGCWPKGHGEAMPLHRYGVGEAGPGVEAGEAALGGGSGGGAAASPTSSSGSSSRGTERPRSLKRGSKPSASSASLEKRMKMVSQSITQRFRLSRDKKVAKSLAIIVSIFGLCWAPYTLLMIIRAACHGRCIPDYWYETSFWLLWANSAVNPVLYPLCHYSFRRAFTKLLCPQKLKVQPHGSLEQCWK
Histamine H3 receptor (Mus musculus), sequence (P58406 whole entry): as the sequence (Q9QYN8 whole entry) above, with T15A, A286T, A290G, R387H, I389V counted along it

Broadly, the ED50 is the dose at which the effect has come halfway, by size or by number of responders. Read a low ED50 as greater potency. For the compound `CCC(C)(C)NC(=O)OCCCc1c[nH]cn1`, the results for the pkB in experiment [1], in [2] and in experiment [3] were 7.34, 4.8 and 3.5, respectively. This compound also returned an Intrinsic activity in experiment [4] of 0.4. Further, in experiment [5], the ED50 worked out at 0.2 mg/kg. For the same compound, in experiment [6], the Kb came to 46 nM.

One may read the Ki as the dissociation constant of the complex between target and ligand, obtained from inhibition or displacement. Low readings indicate tighter binding, high ones weaker binding. Usually EC50 stands for the concentration needed to bring the measured effect to its halfway point. The low end stands for higher potency in that assay, the high end for lower potency in that assay. In the case of `CC(C)(C)CCOCCCc1c[nH]cn1`, the pkB in [1] is 7.38; in experiment [2], 4.5; in [3], under 4. Moreover, the Ki at Histamine H3 receptor [7] and at Histamine H3 receptor [8] was 10 nM throughout. It took 45 nM to reach a half-maximal effect at Histamine H3 receptor [9] (EC50). In addition, the Intrinsic activity was 0.55 at Histamine H3 receptor [10] and 1 in experiment [4]. Also, in [5], the ED50 stood at 0.29 mg/kg. This compound also returned a Kb in experiment [6] of 42 nM.

The compound `CC(C)COCCCc1c[nH]cn1` had a pkB in [1] of 6.64. For the same compound, the results for the Ki at Histamine H3 receptor [7] and at Histamine H3 receptor [8] were 138 nM and 139 nM, respectively. For the same compound, in [6], the Kb stood at 228 nM.

With `CC(C)NC(=O)OCCCc1c[nH]cn1.O=CC(=O)/C(O)=C/O`, the pkB is 7.04 in experiment [1], under 4 in experiment [2] and under 4.3 in experiment [3]. The inhibition constant (Ki) was 81.3 nM at Histamine H3 receptor [7] and 82 nM at Histamine H3 receptor [8]. Moreover, in experiment [5], it took a dose of 15 mg/kg to reach the 50% effect level (ED50). Further, the Kb in experiment [6] amounted to 91 nM.

With `CC(C)(C)CCNC(=O)OCCCc1c[nH]cn1.O=CC(=O)/C(O)=C/O`, the figures for the pkB in [1], in experiment [2] and in experiment [3] were 7.53, 4.2 and 4.3, respectively. Also, in experiment [6], the Kb was determined as 30 nM.

As to `CC(C)CNC(=O)OCCCc1c[nH]cn1`, the values for the pkB in experiment [1], in [2] and in [3] were 7.39, under 4.5 and under 4, respectively. The same compound yielded an ED50 in experiment [5] of over 10 mg/kg. For the same compound, the Kb in experiment [6] was 41 nM.

With `CC(C)CCOCCCc1c[nH]cn1`, the figures for the pkB in experiment [1], in [2] and in experiment [3] were 7.03, 4.5 and 3.5, respectively. Further, the Ki on Histamine H3 receptor [7] was 14.1 nM; at Histamine H3 receptor [8], 14 nM. This compound gave an EC50 on Histamine H3 receptor [9] of 128 nM. Further, the figures for the Intrinsic activity (at Histamine H3 receptor [10]; in [4]) were 0.22 and 1, respectively. For the same compound, in [5], the ED50 turned out to be 0.51 mg/kg. Besides, the Kb in experiment [6] was determined as 93 nM.

With `CC(C)(C)CNC(=O)OCCCc1c[nH]cn1.O.O=C(O)C(=O)O`, the pkB in experiment [1] was 7.4; in [2] it was 3.5; in experiment [3], 3.2. For the same compound, the Ki is 22.9 nM at Histamine H3 receptor [7] and 23 nM on Histamine H3 receptor [8]. Also, the results for the Intrinsic activity (at Histamine H3 receptor [10]; in experiment [4]) were 0.15 and 0.7, respectively. For the same compound, the ED50 in experiment [5] came out at 0.48 mg/kg. The compound further gave a Kb in experiment [6] of 40 nM.

In turn, `N=C(N)SCCc1c[nH]cn1` had an Intrinsic activity in experiment [4] of 1. In addition, the ED50 in [5] was determined as 1 mg/kg. This compound returned a Kb in experiment [6] of 6.6 nM.

As to `CC(C)CCCOCCCc1c[nH]cn1`, the pkB in experiment [1] was found to be 7.89; in experiment [2], 5; in [3] it was 4.6. Moreover, the values for the Ki on Histamine H3 receptor [7] and at Histamine H3 receptor [8] were 9.33 nM and 9.4 nM, respectively. The Intrinsic activity was determined as 0.25 at Histamine H3 receptor [10] and 0.6 in experiment [4]. This compound also registered a 50% effective dose (ED50) in [5] of 0.15 mg/kg. In experiment [6], this compound gave a Kb of 13 nM.

Take `CC(C)(C)CC(C)(C)NC(=O)OCCCc1c[nH]cn1`: the values for the pkB in experiment [1], in experiment [2] and in experiment [3] were 7.58, 6 and 4.3, respectively. Moreover, the figures for the Ki at Histamine H3 receptor [7] and on Histamine H3 receptor [8] were 41.7 nM and 42 nM, respectively. This compound also gave a Kb in experiment [6] of 28 nM.

Regarding `CC(C)(C)NC(=O)OCCCc1c[nH]cn1.O=CC(=O)/C(O)=C/O`, the pkB is 7.22 in experiment [1], under 4 in [2] and under 4 in experiment [3]. This compound also had an Intrinsic activity in experiment [4] of 0.7. Also, the 50% effect level in experiment [5] (ED50) was put at a dose of 0.9 mg/kg. Moreover, in [6], the Kb is 60 nM.
